Bioassay records from PubChem BioAssay.
An excerpt weighted towards active compounds, which were near 5.5% of everything screened.
PLAP activator = activators of human placental alkaline phosphatase | purified PLAP enzyme, luminescent substrate read-out; stronger effect = higher value | P05187 | activation fold at 20 µM | AID 696 | hit rate 1.2% among 96,000; in the data active means activation fold above about 2
Ecoli tolC = E. coli tolC mutant growth inhibition; growth inhibition, % at 10 µM (by protocol); hit rate 2.2% among 65,000; AID 573; E. coli BW25113 tolC mutant growth, OD615;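 active means growth inhibition at or above a cutoff equal to the mean over every tested compound plus 3 SD, cut at about 60% in these data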;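 further: growth measured after 20 h incubation at 37 °C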
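Test system – E. coli BW25113 ΔtolC::kan, tolC deletion mutant strain · Detection – OD at 615 nm · Buffer or medium – LB with kanamycin 50 µg/mL · Times – 20 h compound exposure of bacteria at 37 °C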
HePTP inh = blocks human HePTP tyrosine phosphatase. P35236. inhibition, % at 20 µM. hit rate 0.64% among 110,000. recombinant HePTP phosphatase activity, OD absorbance. AID 521; in the data active means inhibition above about 50%;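 further: plate controls were vehicle for no effect and reference inhibitor for full effect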
Target sequence (P35236 whole entry, looked up): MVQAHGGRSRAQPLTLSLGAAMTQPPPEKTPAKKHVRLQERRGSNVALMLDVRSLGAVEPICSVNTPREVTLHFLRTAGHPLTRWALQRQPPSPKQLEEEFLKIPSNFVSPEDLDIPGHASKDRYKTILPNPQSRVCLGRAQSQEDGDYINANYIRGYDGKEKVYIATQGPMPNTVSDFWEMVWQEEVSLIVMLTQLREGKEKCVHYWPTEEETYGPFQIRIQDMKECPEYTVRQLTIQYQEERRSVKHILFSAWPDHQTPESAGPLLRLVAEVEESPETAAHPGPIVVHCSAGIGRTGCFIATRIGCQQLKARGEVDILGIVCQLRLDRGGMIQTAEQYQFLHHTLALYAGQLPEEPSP
PostGolgi ctrl = inhibits growth of the yeast control strain; efflux-deficient yeast background strain, growth absorbance A615, 16 h; inhibition, % at 10 µM; hit rate 5% among 98,000
PostGolgi yeast = growth inhibition of a yeast mutant, post-Golgi transport screen; post-Golgi transport phenotypic cell assay; inhibition, % at 10 µM; hit rate 0.9% among 98,000;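 further: yeast cells grown in 1536-well plates; yeast grown about 18 h at 30C before absorbance read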
Ecoli WT expand = blocks growth of wild type E. coli BW25113. OD600 absorbance. growth inhibition, % at 100 µM. hit rate 0.15% among 98,000. AID 710;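 active means growth inhibition above about 50% at one test dose, limit read from the data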;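 further: growth measured after 20 h incubation at 37 °C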
Active calls of the source: *; . = no result given. Unless noted, no stated cut-off is given here; in the data, active means inhibition above about 30%; inactive means the rest.

SMILES | PLAP activator | Ecoli tolC | HePTP inh | PostGolgi ctrl | PostGolgi yeast | Ecoli WT expand
COc1cccc(OCCCCN2CCC(C)CC2)c1 | . | . | -12 | . | . | .
CCS(=O)(=O)N1Cc2ccccc2CC1C(=O)NC(C)C12CC3CC(CC(C3)C1)C2 (stereo not given) | 1.3 | . | . | 36* | 4 | -5
CCn1c(CNc2ccccc2Cl)nnc1SCC(=O)OC1CCCCC1 | 1.4 | 73* | -1 | 17 | 0 | -2
CC(/C=C/c1ccc(N(C)C)cc1)=N\N=C(/N)SC1CC(=O)N(c2ccc(F)cc2)C1=O (stereo not given) | . | . | 0 | . | . | .
CCOc1cc(OCC)cc(C(=O)Nc2ccc(N3CCOCC3)cc2)c1 | . | . | -1 | . | . | .
C=CCNC(=O)c1ccc(-c2cccc(Cl)c2)o1 | . | . | -3 | . | . | .
CCN(c1ccccc1)S(=O)(=O)c1ccc(NCC2COc3ccccc3O2)nc1 (stereo not given) | 0.9 | 62* | 2 | 56* | 15 | -21
CCOc1cccc(-c2cc(C(=O)Nc3ccc4c(c3)OCO4)c3ccccc3n2)c1 | . | . | -5 | . | . | .
CCN(CC)C(=O)Cn1ncc2c1-c1ccccc1OC2 | 0.8 | -6 | 9 | 2 | 2 | 5
Cc1nn(C)c(C)c1S(=O)(=O)N1CCCC(C(=O)N2CCN(c3ccc(Cl)cc3)CC2)C1 (stereo not given) | 1.6 | -12 | 44 | 8 | -10 | 0
Cc1[nH]nc2ncc(C(=O)c3ccccc3O)cc12 | 2.1* | 2 | -10 | 15 | -7 | 5
C=C1CC(C)OC(c2ccccc2O)C1 (stereo not given) | . | . | 1 | . | . | .
O=C(C1CCN(S(=O)(=O)c2cccs2)CC1)N1CCc2ccccc2C1 | 1 | 12 | -5 | 6 | -1 | -7
COc1ccc(C(=O)N=Nc2c(O)n(CN3CCN(C)CC3)c3ccc(Br)cc23)cc1 | . | . | 8 | . | . | .
CCc1nc(SCC(=O)N2CCc3ccccc32)c2oc3ccccc3c2n1 | . | -23 | 3 | . | . | .
COc1ccc(-n2ncc3c(N(C)C4CCCCC4)ncnc32)cc1 | . | 76* | 3 | . | . | .
CCCCN(CCCC)S(=O)(=O)c1ccc(NS(=O)(=O)c2ccc(NC(C)=O)cc2)cc1 | 1.5 | . | . | -5 | -2 | -12
O=C(NCc1ccc2c(c1)OCO2)C(Cl)Cl | . | . | -7 | . | . | .
Cc1cc(Cl)ccc1OC(C)C(=O)Nc1ccc(S(=O)(=O)Nc2cnc3ccccc3n2)cc1 (stereo not given) | 1.4 | . | . | 35* | 27 | 8
COc1ccc(NC2=NC3(CCCC3)N=C(N)N2)cc1 | . | . | -9 | . | . | .
CCOC(=O)c1ccc(-c2ccc(C(=O)Nc3ccc(Cl)cc3)o2)cc1 | . | . | -6 | . | . | .
COc1cc(-c2nnc(SCc3c(F)cccc3Cl)o2)cc(OC)c1OC | 1.2 | 41 | 10 | 20 | 1 | -13
Cc1ccc(NC(=O)CN(C)S(=O)(=O)c2cccc3nsnc23)cc1Cl | 0.9 | 74* | 7 | 17 | -1 | -9
C/C(=N\Nc1nc(-c2ccccc2)nc(C)c1C)c1cccc([N+](=O)[O-])c1 | . | . | 4 | . | . | .
Cc1nc2c(Br)cc(Br)cc2cc1O | 1.1 | . | . | 37* | 3 | 14
SMILES | PLAP activator | Ecoli tolC | HePTP inh | PostGolgi ctrl | PostGolgi yeast | Ecoli WT expand
OCCSc1nc(-c2cccnc2)nc2ccccc12 | 1.6 | 10 | 0 | 38* | 2 | -3
CC1=C(C(=O)OCc2ccccc2)C(c2ccccc2Cl)C2=C(CCCC2=O)N1 (stereo not given) | . | . | 5 | . | . | .
CC1Cc2ccccc2N1C(=O)COC(=O)c1ccc(S(=O)(=O)N(C)C)cc1 (stereo not given) | 0.9 | -16 | -2 | 11 | 30* | 0
FC(F)(F)c1cc(-c2ccccc2)nc(NCC2CCCO2)n1 (stereo not given) | 1 | 22 | 6 | 18 | -4 | 14
NC(=O)c1cc(N2C(=O)C=CC2=O)ccc1Cl | 1 | . | . | 4 | -4 | 6
CC1=C(C#N)c2nc(N)c(C#N)c(C)c2/C1=C/c1ccc(-c2ccc(C(=O)O)c(Cl)c2)o1 | . | . | 102* | . | . | .
O=C(NCc1ccccc1)c1ccc2c(c1)C(=O)N(Cc1ccncc1)C2=O | 1 | . | . | 11 | 1 | -4
COc1ccc(S(=O)(=O)N2CCCC(C(=O)NC3CCCCC3)C2)cc1 (stereo not given) | 1.1 | 9 | 2 | 32* | -2 | 1
CC(=O)N(Cc1ccc(F)cc1)C1=C(NCCc2ccccc2)C(=O)c2ccccc2C1=O | 1 | . | . | 31* | 21 | -9
Cc1cc(C2C(C#N)=C(N)OC3=C2C(=O)CC(C)(C)C3)c(C)s1 (stereo not given) | 0.9 | . | . | 41* | 1 | 8
Cc1cc(C)n(S(=O)(=O)c2ccc(Br)cc2C)n1 | . | . | -9 | . | . | .
O=C(CSc1nnc(CNc2ccc(F)cc2)o1)N1c2ccccc2Sc2ccccc21 | 1.3 | . | . | 50* | 11 | -9
O=c1[nH]c2ccc(Cl)cc2c(-c2ccccc2)c1Sc1nc2ccccc2[nH]1 | . | . | 16 | . | . | .
CCOC(=O)c1sc2nc3n(c(=O)c2c1C)CCC3 | . | . | -4 | . | . | .
Cc1cc(C)c(O)c(-c2cc(C(=O)Nc3ccc(S(=O)(=O)N4CCOCC4)cc3)[nH]n2)c1 | 1.8 | 91* | 4 | 4 | 0 | -10
O=C(c1ccc(-c2ccccc2)cc1)N1CCN(Cc2ccc(Cl)cc2)CC1 | . | . | -4 | . | . | .
CCSc1nc2c(c(=O)n1Cc1ccccc1)SC(C)C2 (stereo not given) | 0.8 | 40 | . | 33* | 1 | -2
COc1ccc(NC(=S)NNC(=O)Cn2nc([N+](=O)[O-])cc2C)cc1 | 2.2* | . | . | 13 | -3 | 2
Cc1cc(C)nc(-n2nc(C)cc2NC(=O)CNC(C)c2ccccc2)n1 (stereo not given) | 1 | . | . | 34* | 8 | -1
COc1cccc(C2/C(=C(\O)c3ccc([N+](=O)[O-])cc3)C(=O)C(=O)N2CCCCCC(=O)O)c1 (stereo not given) | . | . | -4 | . | . | .
Clc1ccc(Sc2cc(Cl)c(-c3ccccc3)nn2)cc1 | 0.9 | . | . | 59* | -12 | -29
Cc1ccc(C2CN=NC23CCc2ccccc2C3=O)cc1 (stereo not given) | 1.1 | . | . | 15 | -6 | 2
NC(=O)c1sc2nc3c(c(-c4ccc(Cl)cc4)c2c1N)CCCC3 | 1.1 | . | . | 35* | 7 | -7
CCc1ccc(NC(=O)C2(c3ccccc3)CC2(Cl)Cl)cc1 (stereo not given) | 1.1 | . | . | 31* | -2 | -7
O=C1NN(c2cccc(Cl)c2)C(=O)/C1=C\c1ccc(O)cc1 | . | . | 8 | . | . | .
SMILES | PLAP activator | Ecoli tolC | HePTP inh | PostGolgi ctrl | PostGolgi yeast | Ecoli WT expand
NC(=O)c1cc(S(=O)(=O)N2CCOCC2)ccc1Cl | . | . | -8 | . | . | .
CCOc1cccc(N2C(=O)CC(SCC(=O)Nc3ccc(Cl)cc3)C2=O)c1 (stereo not given) | . | . | -7 | . | . | .
Cc1cc([N+](=O)[O-])nn1CC(=O)NNC(=S)Nc1ccc([N+](=O)[O-])cc1 | 1.1 | . | . | 5 | 4 | 7
N#Cc1cn(CCOc2ccccc2F)c2ccccc12 | 0.9 | 74* | -12 | 58* | -3 | -5
CCCCN1CC(O)=C(c2nc3ccccc3s2)C1=N | 1.7 | 26 | 13 | 7 | 2 | -3
COc1ccc(/C=C(\C#N)C(=O)NCC2CCCO2)cc1 (stereo not given) | . | . | 2 | . | . | .
O=C(O)c1cc(NCc2ccc3c(c2)OCO3)ccc1N1CCOCC1 | 1.1 | -14 | 8 | -2 | 32* | 1
CCC(C)Sc1nc2c(c(=O)[nH]c(=O)n2C)n1Cc1ccc(Cl)cc1 (stereo not given) | 1 | 20 | 1 | 46* | 6 | -5
CN(c1ccccc1C(=O)Nc1ccc(S(=O)(=O)N2CCCC2)cc1)S(C)(=O)=O | 1.8 | . | . | 8 | -12 | 3
COc1cc(Cc2cnc(N)nc2N)cc(OC)c1OC | 1.1 | 97* | 6 | 1 | -3 | 100*
Cc1ccc(Cl)cc1N1CCN(C(=O)c2cn(C)c(=O)c3c2c2ccccc2n3C)CC1 | 1 | 52 | 12 | 57* | 4 | -6
CCNC(=O)NC(=O)C(C)Sc1nc2ccccc2n1CC(C)C (stereo not given) | 1 | . | . | 32* | -3 | 7
